Results collected from several papers.
Each line is one published result; the experiments were not run side by side.
Target: Carbonic anhydrase 9 (CA9, Homo sapiens, UniProt Q16790)
Read-out: enzyme activity
Action: inhibitor

SMILES	method	endpoint	value
COc1cc(/C=C2/SC(Nc3ccc(S(N)(=O)=O)cc3)=NC2=O)cc(OC)c1OC	–	IC50	39.5 nM
Cc1ccc(-c2ccc(Nc3ccc(S(N)(=O)=O)cc3)nn2)cc1S(=O)(=O)N1CCCCC1	–	IC50	7.94 nM
COc1ccc(C(=O)/C=C/c2cc3c(cc2Br)OCO3)cc1S(N)(=O)=O	–	Ki	8170 nM
NS(=O)(=O)c1ccc(NC2=NC(=O)/C(=C\c3ccc(O)cc3)S2)cc1	–	IC50	203 nM
Cn1cc(-c2cccc3oc(C(=O)NC4CCCN(CC(=O)Nc5ccc(S(N)(=O)=O)cc5)C4)cc23)nn1 (stereo not shown)	–	IC50	30.2 nM
COc1ccc(C(=O)/C=C/c2cccc3ccccc23)cc1S(N)(=O)=O	–	Ki	1640 nM
NS(=O)(=O)c1ccc(-n2nccc2-c2ccc(N3CCOCC3)cc2)cc1	–	Ki	245 nM
NS(=O)(=O)c1ccc(CCNC2=NS(=O)(=O)c3ccc(Cl)cc3N2)cc1	stopped-flow	Ki	37.2 nM
NS(=O)(=O)c1ccc(-n2nccc2-c2ccc(N3CCCCC3)cc2)cc1	–	Ki	227 nM
Cc1ccc(C(=O)Nc2ccc(C(=O)Nc3cccc(S(N)(=O)=O)c3)cc2)s1	–	IC50	409 nM
